Results: PMC3159890 (Frontiers in Pharmacology, 2011)

Key:
Type in all cases: cell-based
wt-CFTR [1] = biological target: T1, wt-CFTR (Homo sapiens, UniProt P13569); assay: whole-cell patch-clamp on wt-CFTR-CHO cells
Summary of the method: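 CHO cells stably expressing wt-CFTR, kept in α-MEM-GlutaMAX with 7% FBS and 100 μM methotrexate, were plated in 35-mm dishes. Whole-cell currents sampled at 3 kHz. Holding potential −40 mV, with pulses −100 to +100 mV in 20 mV steps. Capacitance obtained from a 10 mV hyperpolarization; currents normalized per pF. Stimulation with forskolin 1 μM plus test compound 10 μM. Time course: amplitude at +40 mV plotted every 10 s.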

F508del-CFTR = F508del-CFTR (Homo sapiens, UniProt P13569, DEL508-508); assay: iodide efflux in CuFi-1 cells
Summary of the method: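 CuFi-1 cells (F508del/F508del, CF bronchial epithelium) grown on collagen type VI-coated flasks in BEGM at 37°C, 5% CO2, media renewed every 2 days, then seeded in 24-well plates. F508del-CFTR rescued by 24 h at 27°C or 24 h at 37°C with miglustat. Iodide efflux stimulated by forskolin 10 μM plus test compound 100 μM. Chloride transport inhibitors, when used, were present in loading solution and efflux buffer.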

wild-type CFTR = wild-type CFTR (Homo sapiens, UniProt P13569); assay: iodide efflux in NuLi-1 cells
Summary of the method: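 NuLi-1 cells (non-CF human bronchial epithelium, wild-type CFTR) cultured on collagen type VI-coated flasks in BEGM at 37°C, 5% CO2, media changed every 2 days, and seeded in 24-well plates. Iodide efflux stimulated by forskolin 10 μM plus test compound 100 μM. CFTR-inh172 10 μM was present in loading solution and efflux buffer.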

wt-CFTR-CHO cells = assay: MTT cytotoxicity assay; conditions: 100 μM, 24 h
Summary of the method: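 wt-CFTR-CHO cells in α-MEM-GlutaMAX with 7% FBS and 100 μM methotrexate, exposed 24 h at 37°C to 100 μM test compound; MTT done the next day. PBS wash, then MTT (0.5 mg/ml in PBS) for 4 h at 37°C. Formazan dissolved in DMSO; OD read at 570 nm against 630 nm reference. Mean of three replicates, as percentage of control.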

wt-CFTR [2] = biological target: T1, wt-CFTR; assay: iodide efflux in wt-CFTR-CHO cells
Summary of the method: (§1)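 Stably transfected CHO cells (wt-CFTR or G551D-CFTR, methotrexate-selected) seeded in 24-well plates and loaded with 125I; efflux sampled robotically. Rate k = ln(125It1/125It2)/(t1–t2); response = kpeak − kbasal (min−1). Concentration-response curves expressed as percentage of maximal activation. Chloride transport inhibitors, when used, were present in both loading and efflux buffers.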

wt-CFTR [3] = biological target: T1, wt-CFTR; assay: single-channel cell-attached patch-clamp on wt-CFTR-CHO cells
Summary of the method: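 Cell-attached single-channel recordings on wt-CFTR-CHO cells at room temperature, seals 10–20 GΩ. Bath received forskolin 1 μM, then test compound 10 μM. Pipette (mM): 150 NaCl, 2 MgCl2, 10 TES, pH 7.4. Bath (mM): 145 NaCl, 4 KCl, 2 MgCl2, 10 TES, pH 7.4. Sampled at 3 kHz, filtered at 100 Hz (eight-pole Bessel). Potential = bath minus pipette.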

G551D-CFTR = G551D-CFTR (Homo sapiens, UniProt P13569, G551D); assay: iodide efflux in G551D-CFTR-CHO cells
Summary of the method: as §1

[4] = test system: cAMP levels in wt-CFTR-CHO cells; assay: cAMP-Screen ELISA determination of cAMP; conditions: RP193 100 μM alone or with forskolin 1 μM, 10 min
Summary of the method: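 wt-CFTR-CHO cells incubated with agents for 10 min at 37°C. Reactions then stopped and intracellular cAMP quantified by cAMP-Screen ELISA, following the kit instructions.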

CHO-K1 = assay: whole-cell patch-clamp on CHO-K1 cells; conditions: forskolin 1 μM; RP193 10 μM
Summary of the method: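 Whole-cell clamp, seals 5–10 GΩ. Pipette (mM): Cs-aspartate/CsCl, 1 EGTA, 10 TES, 3 MgATP, pH 7.2. Bath (mM): 145 NaCl, 4 CsCl, 1 CaCl2, 1 MgCl2, 10 glucose, 10 TES, pH 7.4. Held at −40 mV, stepped −100 to +100 mV in 20 mV increments; sampled at 3 kHz. Currents normalised to capacitance (pA/pF); time course read at +40 mV every 10 s.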

[5] = test system: primary cultures of human bronchial epithelial cells (HBEC); assay: Ussing chamber short-circuit current in primary HBEC cultures; conditions: amiloride 10 μM, luminal bath
Summary of the method: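 Primary non-CF bronchial epithelial cells (three lung-resection donors), enzymatically isolated, grown to confluence on permeable collagen supports. Mounted in Ussing chambers in KBR at 37°C, gassed 95% O2-5% CO2. After 20–30 min equilibration and 10 min basal: amiloride 10 μM apical, forskolin 1 μM both sides, test compound basolateral, with 10–15 min stabilisation between additions. ΔIsc = plateau minus pre-addition value; Rt from +2 mV pulses every 90 s.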

For O=C(O)c1ccc(/C=C2\SC(=S)N(c3cccc(C(F)(F)F)c3)C2=O)cc1 [CFTR-inh172, reference compound], the “whole-cell current amplitude at +40 mV after inhibitor” value (wt-CFTR [1]; CFTR-inh172 10 μM added after fsk 1 μM + RP193 10 μM) was 8.2 ± 5.2 pA/pF, the “inhibition of RP193-induced iodide efflux in CuFi-1 cells” value (F508del-CFTR; miglustat-treated cells, CFTRinh-172 10 μM, data not shown) was “fully inhibited” and the “inhibition of RP193-stimulated iodide efflux in NuLi-1 cells” value (wild-type CFTR; CFTR-inh172 10 μM) was “abolished”.
CCCCc1c(-c2ccc(O)cc2)[nH]c2nccnc12 [RP107, 7-n-butyl-6-(4-hydroxyphenyl)[5H]-pyrrolo[2,3-b]pyrazine] was tested, and the “cytotoxicity (cell viability, MTT)” value (wt-CFTR-CHO cells) was “significantly higher cytotoxicity compared to the control conditions”.
With Br.CCCCc1c(-c2cccc(O)c2)[nH]c2nccnc12 [RP146, 7-n-Butyl-6-(3-hydroxyphenyl)-5H-pyrrolo[2,3-b]pyrazine hydrobromide] the “cytotoxicity (cell viability, MTT)” value (wt-CFTR-CHO cells) was “significantly higher cytotoxicity compared to the control conditions” and the EC50 (wt-CFTR [2]) was 97 µM.
In the case of Br.CCCCc1c(-c2ccccc2O)[nH]c2nccnc12 [RP173, 7-n-Butyl-6-(2-hydroxyphenyl)-5H-pyrrolo[2,3-b]pyrazine hydrobromide], the “cytotoxicity (cell viability, MTT)” value (wt-CFTR-CHO cells) is reported as “significantly higher cytotoxicity compared to the control conditions”.
For CCCCc1c(-c2ccc(F)cc2)[nH]c2nccnc12 [RP185, 7-n-butyl-6-(4-fluorophenyl)-5H-pyrrolo[2,3-b]pyrazine], the “cytotoxicity (cell viability, MTT)” value (wt-CFTR-CHO cells) was “not cytotoxic” and the EC50 (wt-CFTR [2]) was 78 µM.
For CCCCc1c(-c2ccccc2F)[nH]c2nccnc12 [RP193, 7-n-butyl-6-(2-fluorophenyl)-5H-pyrrolo[2,3-b]pyrazine], the “single-channel CFTR activity, cell-attached” value (wt-CFTR [3]; RP193 10 μM in bath, in presence of forskolin 1 μM) was “progressive and sustained CFTR activity was recorded”, the average unitary conductance (wt-CFTR [3]; forskolin 1 μM + RP193 10 μM, n = 4) was 8.1 ± 0.0 pS and the “stimulation of iodide efflux in G551D-CFTR-CHO cells” value (G551D-CFTR; RP193 10 μM in presence of forskolin 10 μM, n = 4) was “stimulated an efflux”. The “stimulation of iodide efflux in G551D-CFTR-CHO cells” value (G551D-CFTR; RP193 alone, not shown) was “did not have any effect”, the “dependence of CFTR potentiation on intracellular cAMP levels” value [4] was “independent of intracellular cAMP levels” and the “cytotoxicity (cell viability, MTT)” value (wt-CFTR-CHO cells) was “not cytotoxic”. The “time to significant increase of the whole-cell current” value (wt-CFTR [1]; RP193 10 μM in presence of forskolin 1 μM) was 5 to 7 min, the “whole-cell current amplitude at +40 mV” value (wt-CFTR [1]; RP193 10 μM in the presence of 1 μM fsk) was 113.8 ± 15.1 pA/pF and the “stimulation of iodide efflux in CuFi-1 cells” value (“stimulation … in CuFi-1 cells” for short) (F508del-CFTR; cells 24 h at 27°C, RP193 100 μM in presence of forskolin 10 μM) was “iodide efflux significantly higher than with forskolin alone”. For the same compound, the “stimulation … in CuFi-1 cells” value (F508del-CFTR; cells cultivated at 37°C, RP193 100 μM + forskolin 10 μM) was “did not stimulate iodide efflux”, the “stimulation … in CuFi-1 cells” value (F508del-CFTR; cells non-treated with miglustat) was “no effect” and the “stimulation of CFTR-dependent iodide efflux” value (wt-CFTR [2]; RP193 100 μM without forskolin, wt-CFTR-CHO cells) was “no stimulation of CFTR activity”. The “effect on whole-cell current in CHO-K1” value (CHO-K1) was “no effect” and the “stimulation of iodide efflux in NuLi-1 cells” value (wild-type CFTR; RP193 100 μM in presence of forskolin 10 μM) was “stimulated CFTR in NuLi-1 cells”.
With N=C(N)NC(=O)c1nc(Cl)c(N)nc1N [amiloride] the “change in Isc” value [5] was −29.5 ± 4.5 μA/cm^2.
C=C[C@@]1(C)CC(=O)[C@]2(O)[C@@]3(C)[C@@H](O)CCC(C)(C)[C@@H]3[C@H](O)[C@H](OC(C)=O)[C@@]2(C)O1 [forskolin, reference compound] was tested, and the “stimulation of iodide efflux in G551D-CFTR-CHO cells” value (G551D-CFTR; forskolin 10 μM alone, compared to basal state) was “No significant stimulation”, the “whole-cell current amplitude at +40 mV” value (wt-CFTR [1]; forskolin 1 μM alone) was 18.4 ± 6.2 pA/pF and the “effect on whole-cell current in CHO-K1” value (CHO-K1) was “no effect”.
